Test results reported in ChEMBL document CHEMBL1154766, “Synthesis and biological evaluation of new podophyllic aldehyde derivatives with cytotoxic and apoptosis-inducing activities” (2010).
Activity calls are given as the source filed them. The calls are words filed in the database; no cut-off is given here.

Tests used:
A549 = test: Cytotoxicity against human A549 cells after 72 hrs by SRB assay; type: functional; conditions: A549, 72 h
Method in brief: (§1)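 SRB growth assay: 5 × 10³ cells/well in RPMI, attached 18 h drug-free, then compound added in DMSO/H₂O 3:7 for 72 h. Fixed with cold 50% TCA 60 min at 4 °C, stained 0.4% SRB in 1% acetic acid 10 min, bound dye solubilized in Tris, OD 490 nm. GI50 from 100[(T−T0)/(C−T0)] = 50; mean of triplicates.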

MDA-MB-231 = test: Cytotoxicity against human MDA-MB-231 cells after 72 hrs by SRB assay; type: functional; conditions: MDA-MB-231, 72 h; method in brief: as §1
HT-29 [1] = test: Cytotoxicity against human HT-29 cells after 72 hrs by SRB assay; type: functional; conditions: HT-29, 72 h; method in brief: as §1
HT-29 [2] = test: Cell cycle arrest in human HT-29 cells assessed as accumulation at S phase at 1 uM after 24 hrs by flow cytometry; type: functional
Method in brief: (§2)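 HT-29 cells incubated at 1 μM for 24, 48 or 72 h alongside untreated controls. (3-5) × 10⁵ cells fixed overnight in 70% ethanol at 4 °C, PBS-washed three times, then treated 1 h at room temperature with 1 mg/mL RNase A and 20 μg/mL propidium iodide. DNA content read by flow cytometry; apoptosis taken as % cells in sub-G1 peak. Representative of three independent experiments.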

HT-29 [3] = test: Cell cycle arrest in human HT-29 cells assessed as accumulation at G0/G1 phase at 1 uM after 48 hrs by flow cytometry; type: functional; method in brief: as §2
HT-29 [4] = test: Cell cycle arrest in human HT-29 cells assessed as accumulation at S phase at 1 uM after 72 hrs by flow cytometry; type: functional; method in brief: as §2
HT-29 [5] = test: Cell cycle arrest in human HT-29 cells assessed as accumulation at S phase at 1 uM after 48 hrs by flow cytometry; type: functional; method in brief: as §2
HT-29 [6] = test: Induction of apoptosis in human HT-29 cells assessed as accumulation at subG1 phase at 1 uM after 48 hrs by flow cytometry; type: functional; method in brief: as §2
HT-29 [7] = test: Induction of apoptosis in human HT-29 cells assessed as accumulation at subG1 phase at 1 uM after 72 hrs by flow cytometry; type: functional; method in brief: as §2
HT-29 [8] = test: Induction of apoptosis in human HT-29 cells assessed as accumulation at subG1 phase at 1 uM after 24 hrs by flow cytometry; type: functional; method in brief: as §2
HT-29 [9] = test: Induction of microtubule disruption in human HT-29 cells at 1 uM after 24 hrs; type: cell-based
Method in brief: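 HT-29 cells on poly-L-lysine coverslips exposed to 1 μM for 24 h, washed in HPEM (pH 6.6), fixed with 4% paraformaldehyde 15 min, permeabilized with 0.5% Triton X-100. Anti-α-tubulin mouse monoclonal (1:150, 1 h) then CY3 anti-mouse IgG (1 h, 4 °C); nuclei DAPI-stained; imaged by confocal microscopy. Representative of at least three experiments.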

HT-29 [10] = test: Cell cycle arrest in human HT-29 cells assessed as accumulation at G2/M phase at 1 uM after 72 hrs by flow cytometry; type: functional; method in brief: as §2
HT-29 [11] = test: Cell cycle arrest in human HT-29 cells assessed as accumulation at G2/M phase at 1 uM after 48 hrs by flow cytometry; type: functional; method in brief: as §2
HT-29 [12] = test: Cell cycle arrest in human HT-29 cells assessed as accumulation at G0/G1 phase at 1 uM after 24 hrs by flow cytometry; type: functional; method in brief: as §2
HT-29 [13] = test: Cell cycle arrest in human HT-29 cells assessed as accumulation at G0/G1 phase at 1 uM after 72 hrs by flow cytometry; type: functional; method in brief: as §2
HT-29 [14] = test: Cell cycle arrest in human HT-29 cells assessed as accumulation at G2/M phase at 1 uM after 24 hrs by flow cytometry; type: functional; method in brief: as §2

Row | SMILES | GI50 (A549) [nM] | GI50 (MDA-MB-231) [nM] | GI50 (HT-29 [1]) [nM] | also measured
1 | CCCCCCCOC(=O)[C@H]1[C@H](c2cc(OC)c(OC)c(OC)c2)c2cc3c(cc2[C@H](O)[C@H]1CO)OCO3 [HEPTYL PICROPODOPHYLLATE] | 190 | 180 | 160 | 
2 | CCCNCC1=Cc2cc3c(cc2[C@@H](c2cc(OC)c(OC)c(OC)c2)[C@@H]1C(=O)OCC)OCO3 | 230 | 370 | 270 | 
3 | CCCNCC1=Cc2cc3c(cc2[C@@H](c2cc(OC)c(OC)c(OC)c2)[C@@H]1C(=O)OCc1cc(OC)c(OC)c(OC)c1)OCO3 | 1900 | 6400 | 2000 | 
4 | CCCNCC1=Cc2cc3c(cc2[C@@H](c2cc(OC)c(OC)c(OC)c2)[C@@H]1C(=O)OC)OCO3 | 1500 | 5500 | 1000 | 
5 | CCNC(=O)[C@@H]1C(C=O)=Cc2cc3c(cc2[C@H]1c1cc(OC)c(OC)c(OC)c1)OCO3 | 4500 | 7100 | 8000 | Activity (HT-29 [2]): 9.8%; Activity (HT-29 [3]): 33%; Activity (HT-29 [4]): 0.5%; Activity (HT-29 [5]): 3%; Activity (HT-29 [6]): 61.7%; Activity (HT-29 [7]): 93.8%; Activity (HT-29 [8]): 25%; Activity (HT-29 [9]): inactive; Activity (HT-29 [10]): 0.4%; Activity (HT-29 [11]): 2.3%; Activity (HT-29 [12]): 51.7%; Activity (HT-29 [13]): 5.3%; Activity (HT-29 [14]): 13.5%
6 | COc1cc([C@@H]2c3cc4c(cc3[C@H](O)[C@H]3COC(=O)[C@H]23)OCO4)cc(OC)c1OC [PODOFILOX] | 12 |  | 24 | 
7 | CCNC(=O)[C@H]1[C@H](c2cc(OC)c(OC)c(OC)c2)c2cc3c(cc2[C@H](O)[C@H]1CO)OCO3 | 9800 | 10000 | 10000 | 
8 | CCNCC1=Cc2cc3c(cc2[C@@H](c2cc(OC)c(OC)c(OC)c2)[C@@H]1C(=O)N1CCCC1)OCO3 | > 20000 | > 20000 | > 20000 | 
9 | COc1cc(COC(=O)[C@@H]2C(C=O)=Cc3cc4c(cc3[C@H]2c2cc(OC)c(OC)c(OC)c2)OCO4)cc(OC)c1OC | 34 | 42 | 20 | Activity (HT-29 [2]): 1.1%; Activity (HT-29 [3]): 6.8%; Activity (HT-29 [4]): 12.9%; Activity (HT-29 [5]): 5.1%; Activity (HT-29 [6]): 8.6%; Activity (HT-29 [7]): 32.3%; Activity (HT-29 [8]): 0.5%; Activity (HT-29 [9]): Active; Activity (HT-29 [10]): 36.5%; Activity (HT-29 [11]): 79.5%; Activity (HT-29 [12]): 0.9%; Activity (HT-29 [13]): 18.3%; Activity (HT-29 [14]): 97.5%
10 | CC/N=C/C1=Cc2cc3c(cc2[C@@H](c2cc(OC)c(OC)c(OC)c2)[C@@H]1C(=O)OC)OCO3 | 22 |  | 2.2 | 
11 | COC(=O)[C@@H]1C(/C=N/c2ccc(OC)cc2)=Cc2cc3c(cc2[C@H]1c1cc(OC)c(OC)c(OC)c1)OCO3 | 94 |  | 9.4 | 
12 | COc1cc([C@@H]2c3cc4c(cc3[C@H](O)[C@@H](CO)[C@H]2C(=O)OC/C=C/c2ccccc2)OCO4)cc(OC)c1OC [CINNAMYL PICROPODOPHYLLATE] | 200 | 180 | 150 | 
13 | CCC/N=C/C1=Cc2cc3c(cc2[C@@H](c2cc(OC)c(OC)c(OC)c2)[C@@H]1C(=O)OCc1cc(OC)c(OC)c(OC)c1)OCO3 | 5.2 | 130 | 4.3 | 
14 | COc1ccc(NC(=O)[C@@H]2C(C=O)=Cc3cc4c(cc3[C@H]2c2cc(OC)c(OC)c(OC)c2)OCO4)cc1 | 1200 | 4600 | 800 | Activity (HT-29 [2]): 13.2%; Activity (HT-29 [3]): 50.4%; Activity (HT-29 [4]): 8.4%; Activity (HT-29 [5]): 1.8%; Activity (HT-29 [6]): 45.2%; Activity (HT-29 [7]): 52.6%; Activity (HT-29 [8]): 13.6%; Activity (HT-29 [9]): inactive; Activity (HT-29 [10]): 2.6%; Activity (HT-29 [11]): 2.6%; Activity (HT-29 [12]): 48%; Activity (HT-29 [13]): 36.4%; Activity (HT-29 [14]): 25.2%
15 | CCOC(=O)[C@H]1[C@H](c2cc(OC)c(OC)c(OC)c2)c2cc3c(cc2[C@H](O)[C@H]1CO)OCO3 [ETHYL PICROPODOPHYLLATE] | 70 | 90 | 90 | 
16 | COC(=O)[C@@H]1C(CNc2ccc(OC)cc2)=Cc2cc3c(cc2[C@H]1c1cc(OC)c(OC)c(OC)c1)OCO3 | 1000 | 2400 | 700 | 
17 | CCOC(=O)[C@@H]1C(C=O)=Cc2cc3c(cc2[C@H]1c1cc(OC)c(OC)c(OC)c1)OCO3 | 180 | 540 | 200 | 
18 | COC(=O)[C@@H]1C(CNc2ccc(C)cc2)=Cc2cc3c(cc2[C@H]1c1cc(OC)c(OC)c(OC)c1)OCO3 | 900 | 1500 | 800 | 
19 | CCC/N=C/C1=Cc2cc3c(cc2[C@@H](c2cc(OC)c(OC)c(OC)c2)[C@@H]1C(=O)OCC)OCO3 | 230 | 1200 | 390 | 
20 | COc1ccc(NCC2=Cc3cc4c(cc3[C@@H](c3cc(OC)c(OC)c(OC)c3)[C@@H]2C(=O)N2CCCC2)OCO4)cc1 | 15000 | > 17000 | 15000 | 
21 | C=CCOC(=O)[C@H]1[C@H](c2cc(OC)c(OC)c(OC)c2)c2cc3c(cc2[C@H](O)[C@H]1CO)OCO3 [ALLYL PICROPODOPHYLLATE] | 120 | 110 | 80 | 
22 | CCNCC1=Cc2cc3c(cc2[C@@H](c2cc(OC)c(OC)c(OC)c2)[C@@H]1C(=O)OC)OCO3 | 700 | 2600 | 400 | 
23 | COC(=O)[C@@H]1C(C=O)=Cc2cc3c(cc2[C@H]1c1cc(OC)c(OC)c(OC)c1)OCO3 [PODOPHYLLIC ALDEHYDE] | 61 | 200 | 38 | 
24 | COc1cc([C@@H]2c3cc4c(cc3[C@H](O)[C@@H](CO)[C@H]2C(=O)N2CCCC2)OCO4)cc(OC)c1OC [PICROPODOPHYLLIC ACID PYRROLIDINYL AMIDE] | 6800 | 7800 | 7800 | 
25 | CCOC(=O)COC(=O)[C@H]1[C@H](c2cc(OC)c(OC)c(OC)c2)c2cc3c(cc2[C@H](O)[C@H]1CO)OCO3 [ETHOXYCARBONYLMETHYL PICROPODOPHYLLATE] | 170 | 160 | 180 | 
26 | COc1cc([C@@H]2c3cc4c(cc3[C@H](O)[C@@H](CO)[C@H]2C(=O)OCCCBr)OCO4)cc(OC)c1OC | > 17000 | 34 | 22 | 
27 | COc1cc([C@@H]2c3cc4c(cc3C=C(C=O)[C@H]2C(=O)N2CCCC2)OCO4)cc(OC)c1OC | 6600 | 8200 | 7300 | 
28 | CCC/N=C/C1=Cc2cc3c(cc2[C@@H](c2cc(OC)c(OC)c(OC)c2)[C@@H]1C(=O)OC)OCO3 | 41 | 1300 | 41 | 
